sPLA2-III inh – Inhibits HGIII-sPLA2 liposome hydrolysis, primary screen; QFRET BODIPY PC-A2 liposome hydrolysis, fluorescence; hit rate 0.56% among 370,000; inhibition, % at 12.2 µM; Q9NZ20;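 active = inhibition above mean plus 3 SD of compounds lying within the high and low control bounds, cut at about 19% in these data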
Target sequence (Q9NZ20 whole entry, looked up): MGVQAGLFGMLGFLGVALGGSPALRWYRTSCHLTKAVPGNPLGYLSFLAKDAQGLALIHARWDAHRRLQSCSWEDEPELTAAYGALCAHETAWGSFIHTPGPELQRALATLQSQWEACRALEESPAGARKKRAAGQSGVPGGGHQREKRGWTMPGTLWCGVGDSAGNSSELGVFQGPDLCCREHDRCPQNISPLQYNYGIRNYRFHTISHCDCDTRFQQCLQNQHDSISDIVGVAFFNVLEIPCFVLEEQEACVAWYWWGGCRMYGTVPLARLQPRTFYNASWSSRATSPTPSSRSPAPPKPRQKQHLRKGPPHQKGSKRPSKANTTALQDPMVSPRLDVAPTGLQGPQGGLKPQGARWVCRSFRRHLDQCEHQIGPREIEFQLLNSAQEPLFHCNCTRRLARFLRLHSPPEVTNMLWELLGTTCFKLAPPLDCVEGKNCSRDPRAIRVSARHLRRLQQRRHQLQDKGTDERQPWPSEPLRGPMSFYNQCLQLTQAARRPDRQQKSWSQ
ARFGAP1 inh – rat ARFGAP1 inhibition; Q62848; Arfgap1-stimulated ARF1 GTP hydrolysis, GDP FP detection; inhibition, % at 16.5 µM; hit rate 0.26% among 360,000;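 active = inhibition above a per-plate limit, mean inhibition of low control wells plus 3 SD, cut at about 25% in these data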
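Assay system: Rat Arfgap1 GAP domain (His6, aa 1-136), purified enzyme | Buffer or medium: HEPES 25 mM pH 7.5, NaCl 150 mM, MgCl2, DTT | Schedule: GTP hydrolysis reaction 2 h at 25 °C | Signal: FP of antibody-bound GDP Alexa 633 tracer, ex 620/em 688 nm | Measure: Percent inhibition of Arfgap1-stimulated GTP hydrolysis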
ASAP1 GAP inh – blocks human ASAP1-stimulated Arf1 GTP hydrolysis; hit rate 0.19% among 360,000; Q9ULH1; inhibition, % at 16.5 µM; GDP FP detection; AID 624377; in the data active = inhibition above about 25%
bovine MsrA act – bovine methionine sulfoxide reductase A activation; activation, % at 10.6 µM; purified bovine MsrA, absorbance read-out; hit rate 0.3% among 360,000; in the data active = activation above about 7.5%
MsrA inhibitor – inhibits bovine methionine sulfoxide reductase A; purified bovine MsrA, absorbance read-out; inhibition, % at 15.5 µM; hit rate 0.75% among 360,000; AID 651718; in the data active = inhibition above about 4.5%
NR1D1 modulator – modulates human Rev-erb alpha binding to DNA | P20393 | Rev-erbα–FITC-DNA binding, fluorescence polarization, 90 min | activity, % at 10 µM | hit rate 0.79% among 370,000;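 active = activity above about 14%, limit read from the data; passing the limit was not always enough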
Rev-erbA confirm – Rev-erb alpha (human) modulation, hit confirmation. hit rate 61% among 3,000. shares compounds with NR1D1 modulator. Rev-erb alpha FITC-DNA binding, fluorescence polarization, 90 min. activation, % at 25 µM;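 active = activation at or above a set limit, or at least 3 SD above the negative control mean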
RORg counter – counter-screen for Rev-erb alpha modulators: RORgamma DNA binding. hit rate 8% among 910. purified RORgamma protein-FITC-DNA binding, fluorescence polarization. IC50, µM. shares compounds with NR1D1 modulator;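 active = Compounds whose fitted half-maximal concentration for disrupting protein-DNA binding is below 10 micromolar; the record names Rev-erb in its text, so the target is in doubt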
Large screens that a line does not name were inactive (follow-up assays come after a bar, where shown). Rows were chosen to be rich in hits. Some 2.7% of all compounds tested hit in one or more screens of this group.

O=c1c2ccccc2[nH]c(=S)n1Cc1ccc2c(c1)OCO2	NR1D1 modulator 38 | Rev-erbA confirm 48 | RORg counter inactive
CC1([N+](=O)[O-])COC(c2cccc3ccccc23)OC1 (stereo not drawn)	none
O=C(OCC(=O)N1CCN(S(=O)(=O)c2ccc(Cl)cc2)CC1)c1cc(Br)ccc1O	NR1D1 modulator 121 | Rev-erbA confirm 80 | RORg counter inactive
CCSc1nnc(NC(=O)c2cc3c(s2)CCCC3)s1	NR1D1 modulator 33 | Rev-erbA confirm 38 | RORg counter inactive
OC[C@@H]1CN(Cc2ccco2)C[C@H](n2cnc3c(NC4CC4)ncnc32)O1	none
CCn1ncc(Br)c1C(=O)Nc1cc(C(=O)OC)ccc1C(=O)OC	NR1D1 modulator 44.8 | Rev-erbA confirm 24.2
COc1ccc(NC(=O)c2cc3c([nH]c4ccccc43)c(C)n2)cc1	none
COc1ccc2nc(SC)c(C#N)cc2c1	NR1D1 modulator 42 | Rev-erbA confirm 47 | RORg counter inactive
N#Cc1ccccc1CSc1nnc(-c2ccncc2)o1	none (no result: sPLA2-III inh, ARFGAP1 inh, ASAP1 GAP inh, MsrA inhibitor, NR1D1 modulator)
OCc1cn(-c2ccccc2)nc1-c1ccc(-c2nn(-c3ccccc3)cc2CO)cc1	NR1D1 modulator 16 | Rev-erbA confirm inactive
CCCCNC(=O)C1(C)CCN1C(=O)c1cccnc1Oc1ccccc1 (stereo not drawn)	none
COc1cc(OC)cc(C(=O)OCc2cc3ccccc3[nH]c2=O)c1	NR1D1 modulator 57 | Rev-erbA confirm 50 | RORg counter inactive
CC(C)c1ccc(S(=O)(=O)c2cc3cc(Br)ccc3oc2=O)cc1	NR1D1 modulator 19 | Rev-erbA confirm inactive
Cc1ccc(S(=O)(=O)NNC(=O)c2ccncc2)cc1	none
COc1ccc(-c2nn(C)c(=O)c3ccccc23)cc1NC(=O)COc1ccc(C)cc1	NR1D1 modulator 34 | Rev-erbA confirm inactive
CC(=O)c1c(N2CCOCC2)nc2ccc(Cl)cc2c1-c1ccccc1	NR1D1 modulator 31 | Rev-erbA confirm 28
Cc1cccc(NC(=O)C(=O)NCC2CCCN2S(=O)(=O)c2cccs2)c1 (stereo not drawn)	none
Cn1c(C(=O)NCc2cccs2)cc2c(=O)n(C)c3ccccc3c21	NR1D1 modulator 33.2 | Rev-erbA confirm 18.0
C[C@H](CCC(=O)N(c1ccccc1)c1ccccc1)CC1CCCCC1	none (no result: ARFGAP1 inh, ASAP1 GAP inh, bovine MsrA act, MsrA inhibitor)
CSc1sc(-c2nnc(SCC(=O)Nc3ccc(Cl)cc3)n2C)c2c1C=CCC2	NR1D1 modulator 33 | Rev-erbA confirm inactive
COc1ccc(NC(=O)CSc2nc(N)c(C(=O)Nc3ccc(N(C)C)cc3)s2)cc1	none (no result: sPLA2-III inh, ARFGAP1 inh, ASAP1 GAP inh, MsrA inhibitor, NR1D1 modulator)
CCOc1ccc(-n2c([S-])c(C(=O)Nc3ccc(S(=O)(=O)N4CCOCC4)cc3)[n+]3cc(C(N)=O)ccc23)cc1	NR1D1 modulator 91 | Rev-erbA confirm 43 | RORg counter inactive
Nn1c(SCC(=O)Nc2cccc3ccccc23)nnc1-c1n[nH]c2c1CCC2	none (no result: ARFGAP1 inh, ASAP1 GAP inh, bovine MsrA act, MsrA inhibitor)
Fc1ccc(-n2c(-c3cccs3)nc3nc4ccccc4nc32)cc1	NR1D1 modulator 75.4 | Rev-erbA confirm 59.4 | RORg counter inactive
CCOC(=O)c1sc(NC(=O)c2ccc(Cl)s2)cc1C	NR1D1 modulator 16 | Rev-erbA confirm 12
COC(=O)C12C=C3CC(C)=C3C(=O)N1Cc1[nH]c3ccccc3c1C2 (stereo not drawn)	none (no result: ARFGAP1 inh, ASAP1 GAP inh, bovine MsrA act, MsrA inhibitor)
Cn1c(N)c(S(=O)(=O)NCc2ccccc2)c(=O)n(C)c1=O	none
O=C(Nc1cc([N+](=O)[O-])ccc1O)NC1CCS(=O)(=O)C1 (stereo not drawn)	NR1D1 modulator 16 | Rev-erbA confirm 15
c1ccc(-n2cnc3cc(NCc4cccs4)ccc32)cc1	none
COc1ccc(N=Cc2c(O)n(-c3cccc(C)n3)c(=O)c3ccccc23)c(OC)c1	NR1D1 modulator 53 | Rev-erbA confirm inactive
CCOC(=O)c1csc(NC(=O)c2ccc(S(=O)(=O)N(C)C)cc2)n1	none
COCCN1C[C@@H](CO)O[C@@H](n2cnc3c(N4CCN(C)CC4)ncnc32)C1	none (no result: sPLA2-III inh, ARFGAP1 inh, ASAP1 GAP inh, MsrA inhibitor, NR1D1 modulator)

Source: PubChem (several laboratories)
